According to ChEMBL document CHEMBL4387760, “Synthesis of oxytocin derivatives lipidated via a carbonate or carbamate linkage as a long-acting therapeutic agent for social impairment-like behaviors” (Bioorg Med Chem, 2019):
pEC50: −log10 of the molar value. Active and inactive are the calls of the source. The calls are words filed in the database; no cut-off is given here.

Assays:
Vasopressin V1a receptor = Vasopressin V1a receptor (Homo sapiens, UniProt P37288); assay: Agonist activity at human V1A receptor expressed in HEK293 cells assessed as intracellular calcium level measured at 3 secs interval for 5 mins by fura-2/AM dye based micro spectrofluorometric method; format: functional, cell-based
Outline: (§1)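 HEK-293 cells stably expressing the receptor (G418-selected) were loaded with fura-2/AM for 30 min at 37 °C and washed in HEPES-buffered saline, pH 7.4. Fluorescence was read at 37 °C with 340/380 nm excitation, and F340/F380 was normalized to the 10 s baseline. Responses were expressed as % of the OT maximum (OTR) or the AVP maximum (V1A), with EC50 from 3 independent experiments at 20 cells/dish.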

Vasopressin V1b receptor = molecular target: T1, Vasopressin V1b receptor (Homo sapiens, UniProt P47901); assay: Agonist activity at human V1B receptor expressed in HEK293 cells assessed as intracellular calcium level measured at 3 secs interval for 5 mins by fura-2/AM dye based micro spectrofluorometric method; format: functional, cell-based
T1 sequence (P47901 whole entry): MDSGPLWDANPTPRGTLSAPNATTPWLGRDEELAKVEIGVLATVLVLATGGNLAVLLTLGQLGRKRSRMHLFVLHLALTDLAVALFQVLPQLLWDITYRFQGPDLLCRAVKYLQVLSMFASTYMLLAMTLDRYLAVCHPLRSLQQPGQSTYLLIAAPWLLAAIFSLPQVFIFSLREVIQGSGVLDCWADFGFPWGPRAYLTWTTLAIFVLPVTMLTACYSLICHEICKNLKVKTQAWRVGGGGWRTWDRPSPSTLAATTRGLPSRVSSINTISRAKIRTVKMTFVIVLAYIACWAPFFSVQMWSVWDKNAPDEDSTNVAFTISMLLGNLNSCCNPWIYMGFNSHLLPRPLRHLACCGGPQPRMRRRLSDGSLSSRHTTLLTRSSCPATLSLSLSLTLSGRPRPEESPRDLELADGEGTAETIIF

[1] = molecular target: T2, Oxytocin receptor (Homo sapiens) (UniProt P30559); assay: Agonist activity at human OTR receptor expressed in HEK293 cells measured at 3 secs interval for 5 mins by fura-2/AM dye based micro spectrofluorometric method relative to OT; format: cell-based
T2 sequence (whole entry): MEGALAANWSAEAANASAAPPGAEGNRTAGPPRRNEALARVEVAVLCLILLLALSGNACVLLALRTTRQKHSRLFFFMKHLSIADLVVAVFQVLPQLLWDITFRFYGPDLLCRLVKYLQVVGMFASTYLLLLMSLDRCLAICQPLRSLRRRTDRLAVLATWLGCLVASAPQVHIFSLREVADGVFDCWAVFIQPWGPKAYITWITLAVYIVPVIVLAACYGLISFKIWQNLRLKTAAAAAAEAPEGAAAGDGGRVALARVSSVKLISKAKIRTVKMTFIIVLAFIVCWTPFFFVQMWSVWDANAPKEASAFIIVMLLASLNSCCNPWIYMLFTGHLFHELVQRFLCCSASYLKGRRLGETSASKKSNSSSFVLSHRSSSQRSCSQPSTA
Outline: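 HEK-293 cells stably expressing human OTR (G418-selected) were loaded with fura-2/AM (final […] as printed) at 37 °C for 30 min, then washed in HEPES-buffered saline, pH 7.4. F340/F380 ratio was read every 3 s for 5 min at 37 °C, normalized to 10-s pre-application baseline, as % of maximal OT response. Three independent experiments, 20 cells per dish; EC50 derived.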

Mus musculus [2] = assay: Improvement in paternal nurturing behavior in CD38 knock out Slc:ICR mouse sire model of autism spectrum disorder assessed as parental scores to retrieve pups by sires at 100 ng/100 g, ip administered as single dose measured after 30 mins by parental retrieval test (reference value: 0 +/- 0 No units); format: functional
Mus musculus [3] = assay: Improvement in paternal nurturing behavior in CD38 knock out Slc:ICR mouse sire model of autism spectrum disorder assessed as parental scores to retrieve pups by sires at 100 ng/100 g, ip administered as single dose measured after 24 hrs by parental retrieval test (reference value: 0 +/- 0 No units); format: functional
Oxytocin receptor = molecular target: T3, Oxytocin receptor (Homo sapiens, UniProt P30559); assay: Agonist activity at human OTR receptor expressed in HEK293 cells assessed as intracellular calcium level measured at 3 secs interval for 5 mins by fura-2/AM dye based micro spectrofluorometric method; format: functional, cell-based; outline: as §1
T3 sequence (P30559 whole entry): T2 sequence (whole entry)

Mus musculus [4] = assay: Improvement in paternal nurturing behavior in CD38 knock out Slc:ICR mouse sire model of autism spectrum disorder assessed as increase in parental scores to retrieve pups by sires at 100 ng/100 g, ip administered as single dose measured after 12 hrs by parental retrieval test; format: functional, organism-based
Outline: (§2)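 This time-course test used CD38KOCC sires (Slc:ICR) paired with females. Each received a single ip dose of 100 ng/100 g body weight in PBS, with PBS as vehicle control. Paternal pup-retrieval scores were recorded at successive times after injection, including 6, 12, 24 and 48 h. Treatment effects were analysed by two-way ANOVA.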

Mus musculus [5] = assay: Improvement in paternal nurturing behavior in CD38 knock out Slc:ICR mouse sire model of autism spectrum disorder assessed as increase in parental scores to retrieve pups by sires at 100 ng/100 g, ip administered as single dose measured after 24 hrs by parental retrieval test; format: functional, organism-based
Mus musculus [6] = assay: Improvement in paternal nurturing behavior in CD38 knock out Slc:ICR mouse sire model of autism spectrum disorder assessed as increase in parental scores to retrieve pups by sires at 100 ng/100 g, ip administered as single dose measured after 48 hrs by parental retrieval test; format: functional, organism-based; outline: as §2
Mus musculus [7] = assay: Improvement in paternal nurturing behavior in CD38 knock out Slc:ICR mouse sire model of autism spectrum disorder assessed as parental scores to retrieve pups by sires at 100 ng/100 g, ip administered as single dose measured after 6 hrs by parental retrieval test; format: functional, organism-based; outline: as §2

Sequence of Vasopressin V1a receptor (P37288 whole entry): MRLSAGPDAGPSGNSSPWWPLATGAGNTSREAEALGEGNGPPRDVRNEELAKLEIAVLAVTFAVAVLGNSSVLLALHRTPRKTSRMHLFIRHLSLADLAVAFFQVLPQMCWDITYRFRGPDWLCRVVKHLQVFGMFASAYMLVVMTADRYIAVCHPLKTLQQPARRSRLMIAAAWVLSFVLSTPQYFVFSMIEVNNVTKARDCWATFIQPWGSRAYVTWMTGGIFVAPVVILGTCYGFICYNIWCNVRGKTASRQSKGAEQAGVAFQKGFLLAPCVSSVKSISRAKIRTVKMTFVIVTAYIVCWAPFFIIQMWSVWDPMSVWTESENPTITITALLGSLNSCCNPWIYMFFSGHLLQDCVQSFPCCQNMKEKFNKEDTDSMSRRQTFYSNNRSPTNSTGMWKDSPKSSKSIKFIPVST

| Emax [1] [%] | SMILES | pEC50 (Vasopressin V1a receptor) | pEC50 (Vasopressin V1b receptor) | Activity (Mus musculus [2]) | Activity (Mus musculus [3]) | pEC50 (Oxytocin receptor) | Activity (Mus musculus [4]) | Activity (Mus musculus [5]) | Activity (Mus musculus [6]) | Activity (Mus musculus [7]) |
| --- | --- | --- | --- | --- | --- | --- | --- | --- | --- | --- |
| 15.3 | CCCCCCCCCCCCCCCC(=O)N[C@H]1CSSC[C@@H](C(=O)N2CCC[C@H]2C(=O)N[C@@H](CC(C)C)C(=O)NCC(N)=O)NC(=O)[C@H](CC(N)=O)NC(=O)[C@H](CCC(N)=O)NC(=O)[C@H]([C@@H](C)CC)NC(=O)[C@H](Cc2ccc(OC(=O)OCCCCCCCCCCCCCC)cc2)NC1=O | < 4.00 | < 4.00 | 6.8 | 3.1 | – | – | – | – | – |
| – | CCCCCCCCCCCCCCCNC(=O)Oc1ccc(C[C@@H]2NC(=O)[C@@H](NC(=O)CCCCCCCCCCCCCCC)CSSC[C@@H](C(=O)N3CCC[C@H]3C(=O)N[C@@H](CC(C)C)C(=O)NCC(N)=O)NC(=O)[C@H](CC(N)=O)NC(=O)[C@H](CCC(N)=O)NC(=O)[C@H]([C@@H](C)CC)NC2=O)cc1 | < 4.00 | < 4.00 | 2 | 3.1 | < 5.00 | – | – | – | – |
| 0 | CCCCCCCCCCCCCCCCOC(=O)Oc1ccc(C[C@@H]2NC(=O)[C@@H](NC(=O)CCCCCCCCCCCCCCC)CSSC[C@@H](C(=O)N3CCC[C@H]3C(=O)N[C@@H](CC(C)C)C(=O)NCC(N)=O)NC(=O)[C@H](CC(N)=O)NC(=O)[C@H](CCC(N)=O)NC(=O)[C@H]([C@@H](C)CC)NC2=O)cc1 | < 4.00 | < 4.00 | 2 | 5.2 | < 4.00 | Active | Active | inactive | – |
| – | CC[C@H](C)[C@@H]1NC(=O)[C@H](Cc2ccc(O)cc2)NC(=O)[C@@H](N)CSSC[C@@H](C(=O)N2CCC[C@H]2C(=O)N[C@@H](CC(C)C)C(=O)NCC(N)=O)NC(=O)[C@H](CC(N)=O)NC(=O)[C@H](CCC(N)=O)NC1=O [OXYTOCIN] | – | – | 5.3 | 0 | – | – | – | – | inactive |
| 0 | CCCCCCCCCCCCCCCOC(=O)Oc1ccc(C[C@@H]2NC(=O)[C@@H](NC(=O)CCCCCCCCCCCCCCC)CSSC[C@@H](C(=O)N3CCC[C@H]3C(=O)N[C@@H](CC(C)C)C(=O)NCC(N)=O)NC(=O)[C@H](CC(N)=O)NC(=O)[C@H](CCC(N)=O)NC(=O)[C@H]([C@@H](C)CC)NC2=O)cc1 | < 4.00 | < 4.00 | 3.9 | 2.9 | < 4.00 | – | – | – | – |

| SMILES | Emax [1] [%] | pEC50 (Vasopressin V1a receptor) | pEC50 (Vasopressin V1b receptor) | Activity (Mus musculus [2]) | Activity (Mus musculus [3]) | pEC50 (Oxytocin receptor) | Activity (Mus musculus [4]) | Activity (Mus musculus [5]) | Activity (Mus musculus [6]) | Activity (Mus musculus [7]) |
| --- | --- | --- | --- | --- | --- | --- | --- | --- | --- | --- |
| CCCCCCCCCCCCCCCC(=O)N[C@H]1CSSC[C@@H](C(=O)N2CCC[C@H]2C(=O)N[C@@H](CC(C)C)C(=O)NCC(N)=O)NC(=O)[C@H](CC(N)=O)NC(=O)[C@H](CCC(N)=O)NC(=O)[C@H]([C@@H](C)CC)NC(=O)[C@H](Cc2ccc(OC(=O)NCCCCCCCCCCCCCC)cc2)NC1=O | 0 | < 4.00 | < 4.00 | 3.3 | 3.6 | < 4.00 | – | – | – | – |
| CCCCCCCCCCCCCCCCNC(=O)Oc1ccc(C[C@@H]2NC(=O)[C@@H](NC(=O)CCCCCCCCCCCCCCC)CSSC[C@@H](C(=O)N3CCC[C@H]3C(=O)N[C@@H](CC(C)C)C(=O)NCC(N)=O)NC(=O)[C@H](CC(N)=O)NC(=O)[C@H](CCC(N)=O)NC(=O)[C@H]([C@@H](C)CC)NC2=O)cc1 | 0 | < 4.00 | < 4.00 | 1.9 | 3.4 | < 4.00 | – | – | – | – |
